Measurements pooled from the literature.
Read-out: enzyme activity
Mode: inhibitor
MTOR: Serine/threonine-protein kinase mTOR (MTOR, Homo sapiens, UniProt P42345)
YCK2: Serine/threonine protein kinase YCK2 (YCK2, Candida albicans, UniProt A0A1D8PKB4)
EGFR: Epidermal growth factor receptor (EGFR, Homo sapiens, UniProt P00533)
CDK6 with cyclin D3: Cyclin-dependent kinase 6, with cyclin D3 (CDK6, Homo sapiens, UniProt Q00534)
CA2: Carbonic anhydrase 2 (CA2, Bos taurus, UniProt P00921)

COc1ccc(-c2ccc3c(N4CCOC[C@@H]4C)nc(N4CCOC[C@@H]4C)nc3n2)cc1COC(=O)CCOCCOCCOCCONC(=O)c1ccc(F)c(F)c1Nc1ccc(I)cc1F
IC50 (MTOR; FRET): 40.5 nM

c1coc(-c2n[nH]cc2-c2ccnc3ccccc23)c1
IC50 (YCK2; ADP detection): 830 nM

Nc1cc(N2C(=O)c3ccccc3C2=O)nc(SCC(=O)NN=Cc2ccc(Cl)cc2)n1
IC50 (EGFR): 880 nM

NS(=O)(=O)c1ccc(-n2nc(C(=O)NN=Cc3ccc(O)cc3)cc2-c2ccccc2)cc1
IC50 (Serine/threonine-protein kinase B-raf (BRAF, Homo sapiens, UniProt P15056, V600E)): 18500 nM

CNS(=O)(=O)c1ccc(Nc2ncc(C(F)(F)F)c(N3CCC(C)(O)CC3)n2)c(C)c1
IC50 (CDK6 with cyclin D3; radiometric): 794 nM

Cc1cc2c(C(N)=O)c(N)n(-c3c(C)ccc(O)c3C)c2nc1C
IC50 (Serine/threonine-protein kinase B-raf (BRAF, Homo sapiens, UniProt P15056); ADP detection): 15.3 nM

c1ccc(Cn2cc(-c3ccnc4ccccc34)c(-c3ccccn3)n2)cc1
IC50 (YCK2; ADP detection): 1000 nM

COc1ccc(N2CCN(Cc3cn4c(-c5ccc(Br)cc5)nnc4s3)CC2)cc1
IC50 (Ferroptosis suppressor protein 1 (AIFM2, Homo sapiens, UniProt Q9BRQ8, S364A/T363A); absorbance): 61 nM

Nc1cnccc1Nc1ccc(Cl)c(Cl)c1
IC50 (SMUG1 (Homo sapiens, UniProt Q53HV7)): > 100000 nM

C[C@@H]1O[C@@H](O[C@H]2[C@H](Oc3cc(O)c4c(c3)O[C@H](c3ccc(O)cc3)CC4=O)O[C@H](CO)[C@@H](O)[C@@H]2O)[C@H](O)[C@H](O)[C@H]1O
IC50 (CA2; absorbance): 83 nM

NS(=O)(=O)c1ccc(Nc2nc3nc(=S)[nH]c(-c4cccc(O)c4)c3s2)cc1
IC50 (CA2; absorbance): 62.7 nM

Oc1ccccc1-c1n[nH]cc1-c1ccnc2ccccc12
IC50 (YCK2; ADP detection): 350 nM

CNS(=O)(=O)c1ccc(Nc2ncc(C(F)(F)F)c(N3CCCC(C)(O)C3)n2)c(C)c1 (centres unmarked)
IC50 (CDK6 with cyclin D3; radiometric): 4320 nM

COc1c(Cl)cccc1Nc1c(-c2ccncc2OC[C@@H]2COCCO2)[nH]c2c1C(=O)NCC2
IC50 (EGFR; TR-FRET): < 0.5 nM

O=C1/C(=C/c2ccc3ccccc3c2O)NC(=S)N1c1ccccc1
IC50 (EGFR; ELISA): 183 nM

CNS(=O)(=O)c1ccc(Nc2ncc(C(F)(F)F)c([C@H]3CC[C@](C)(O)CC3)n2)c(C)c1
IC50 (CDK6 with cyclin D3; radiometric): 715 nM

COc1ccc(-c2ccc3c(N4CCOC[C@@H]4C)nc(N4CCOC[C@@H]4C)nc3n2)cc1C(=O)NCCOCCOCCOCCONC(=O)c1ccc(F)c(F)c1Nc1ccc(I)cc1F
IC50 (MTOR; FRET): 28 to 40 nM

O=C(/C=C/c1ccc(F)cc1)c1nc2ccccc2n1Cc1cn([C@@H]2O[C@H](CO)[C@H](O)[C@H](O)[C@H]2O)nn1
IC50 (EGFR): 69 nM

Cc1cc(S(=O)(=O)NCCO[C@H]2CC[C@H](CN3CCC(c4ccn5c(N6CCC(=O)NC6=O)cnc5c4)CC3)CC2)ccc1Nc1ncc2cc(Cl)c(=O)n(C3CCCC3)c2n1
IC50 (CDK6 with cyclin D3; radiometric): 153 nM

CC(=O)c1nc2ccccc2n1Cc1cn([C@@H]2O[C@H](CO)[C@H](O)[C@H](O)[C@H]2O)nn1
IC50 (EGFR): 324 nM

Cc1cc(O)c(-c2ccc([C@@H](C)CN(C)C)cc2)c2c1[nH]c(=O)c1sccc12
IC50 (Cyclin-dependent kinase 6, with cyclin D1 (CDK6, Homo sapiens, UniProt Q00534)): > 1000 nM

N#Cc1ccc(NC(=O)Nc2ccccc2)cc1
IC50 (SRSF protein kinase 3 (SRPK3, Homo sapiens, UniProt Q9UPE1); FRET): 5700 nM

O=C1CCC(N2C(=O)c3ccccc3C2=O)C(=O)N1 (centres unmarked)
IC50 (EGFR): 1130 nM
